ChEMBL document CHEMBL3232844, “Synthesis and structure activity relationships of schweinfurthin indoles” (2014)

Experiments:
Type in all cases: functional
SK-MEL-2 = experiment: Cytotoxicity against human SK-MEL-2 cells
Summary of the method: (§1)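 Tested in a 60-cell-line human tumor panel screen; the read-out is growth inhibition, reported as GI50 for each cell line.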

SK-MEL-5 = experiment: Cytotoxicity against human SK-MEL-5 cells; summary of the method: as §1
[1] = Cytotoxicity against human UACC257 cells
Summary of the method: (§2)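 Cell line run as part of the 60-cell-line screening panel; growth inhibition was reported as a GI50 for each line.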

[2] = Cytotoxicity against human UACC62 cells; summary of the method: as §2
[3] = Cytotoxicity against human OVCAR3 cells; summary of the method: as §1
[4] = Cytotoxicity against human OVCAR4 cells; summary of the method: as §1
[5] = Cytotoxicity against human OVCAR5 cells; summary of the method: as §1
[6] = Cytotoxicity against human OVCAR8 cells; summary of the method: as §1
[7] = Cytotoxicity against human NCI-ADR-RES cells; summary of the method: as §1
SK-OV-3 = experiment: Cytotoxicity against human SKOV3 cells; summary of the method: as §1
A498 = experiment: Cytotoxicity against human A498 cells; summary of the method: as §1
ACHN = experiment: Cytotoxicity against human ACHN cells; summary of the method: as §1
CAKI-1 = experiment: Cytotoxicity against human Caki1 cells; summary of the method: as §1
RXF 393 = experiment: Cytotoxicity against human RXF393 cells; summary of the method: as §1
TK-10 = experiment: Cytotoxicity against human TK10 cells; summary of the method: as §2
[8] = Cytotoxicity against human UO31 cells; summary of the method: as §2
DU-145 = experiment: Cytotoxicity against human DU145 cells; summary of the method: as §1
MCF7 = experiment: Cytotoxicity against human MCF7 cells; summary of the method: as §1
MDA-MB-231 = experiment: Cytotoxicity against human MDA-MB-231 cells; summary of the method: as §1
BT-549 = experiment: Cytotoxicity against human BT549 cells; summary of the method: as §1
T47D = experiment: Cytotoxicity against human T47D cells; summary of the method: as §2
MDA-MB-468 = experiment: Cytotoxicity against human MDA-MB-468 cells; summary of the method: as §1
[9] = read-out: pLC50 (the source's name) (converted)

COc1cc(/C=C/c2cc(OC)c3c(C/C=C(\C)CCC=C(C)C)c[nH]c3c2)cc2c1O[C@]1(C)CC[C@@H](O)C(C)(C)[C@H]1C2
GI50 (SK-MEL-2): 1 µM
CC50 (SK-MEL-2; [9]): 63.1 µM
TGI (SK-MEL-2; read-out: pTGI (converted)): 9.77 µM
GI50 (SK-MEL-5): 0.525 µM
CC50 (SK-MEL-5; [9]): 4.37 µM
TGI (SK-MEL-5; read-out: pTGI (converted)): 1.86 µM
GI50 ([1]; UACC-257): 5.75 µM
CC50 ([1]; UACC-257, read-out: pLC50 (the source's name) (converted)): 81.3 µM
TGI ([1]; UACC-257, read-out: pTGI (converted)): 25.7 µM
GI50 ([2]; UACC-62): 0.309 µM
CC50 ([2]; UACC-62, read-out: pLC50 (the source's name) (converted)): 7.76 µM
TGI ([2]; UACC-62, read-out: pTGI (converted)): 1.48 µM
GI50 ([3]; OVCAR-3): 5.5 µM
CC50 ([3]; OVCAR-3, read-out: pLC50 (the source's name) (converted)): 47.9 µM
TGI ([3]; OVCAR-3, read-out: pTGI (converted)): 20 µM
GI50 ([4]; OVCAR-4): 2.57 µM
CC50 ([4]; OVCAR-4, read-out: pLC50 (the source's name) (converted)): > 100 µM
TGI ([4]; OVCAR-4, read-out: pTGI (converted)): 70.8 µM
GI50 ([5]; OVCAR-5): 1.02 µM
CC50 ([5]; OVCAR-5, read-out: pLC50 (the source's name) (converted)): 49 µM
TGI ([5]; OVCAR-5, read-out: pTGI (converted)): 14.5 µM
GI50 ([6]; OVCAR-8): 12.6 µM
CC50 ([6]; OVCAR-8, read-out: pLC50 (the source's name) (converted)): > 100 µM
TGI ([6]; OVCAR-8, read-out: pTGI (converted)): 36.3 µM
GI50 [7]: 14.8 µM
CC50 [7, 9]: > 100 µM
TGI ([7]; read-out: pTGI (converted)): > 100 µM
GI50 (SK-OV-3): 1.23 µM
LC50 (SK-OV-3): > 100 µM
TGI (SK-OV-3; read-out: pTGI (converted)): 13.8 µM
GI50 (A498): 1.02 µM
CC50 (A498; [9]): 16.6 µM
TGI (A498; read-out: pTGI (converted)): 3.72 µM
GI50 (ACHN): 0.661 µM
LC50 (concentration killing 50% of cells) (ACHN): 85.1 µM
TGI (ACHN; read-out: pTGI (converted)): 16.2 µM
GI50 (CAKI-1): 0.603 µM
LC50 (CAKI-1): > 100 µM
TGI (CAKI-1; read-out: pTGI (converted)): 3.89 µM
GI50 (RXF 393): 0.055 µM
LC50 (RXF 393): 1 µM
TGI (RXF 393; read-out: pTGI (converted)): 0.251 µM
GI50 (TK-10): 4.27 µM
LC50 (TK-10): > 100 µM
TGI (TK-10; read-out: pTGI (converted)): 46.8 µM
GI50 ([8]; UO-31): 0.631 µM
LC50 ([8]; UO-31): > 100 µM
TGI ([8]; UO-31, read-out: pTGI (converted)): 14.1 µM
GI50 (DU-145): 3.8 µM
LC50 (50% lethal concentration) (DU-145): 45.7 µM
TGI (DU-145; read-out: pTGI (converted)): 19.1 µM
GI50 (MCF7): 1.02 µM
LC50 (MCF7): 12.6 µM
TGI (MCF7; read-out: pTGI (converted)): 3.39 µM
GI50 (MDA-MB-231): 1.41 µM
LC50 (MDA-MB-231): 66.1 µM
TGI (MDA-MB-231; read-out: pTGI (converted)): 12.9 µM
GI50 (BT-549): 0.589 µM
CC50 (BT-549; [9]): 64.6 µM
TGI (BT-549; read-out: pTGI (converted)): 17.8 µM
GI50 (T47D): 7.24 µM
CC50 (T47D; [9]): > 100 µM
TGI (T47D; read-out: pTGI (converted)): 34.7 µM
GI50 (MDA-MB-468): 1.32 µM
LC50 (MDA-MB-468): 33.1 µM
TGI (MDA-MB-468; read-out: pTGI (converted)): 8.51 µM
